The text below walks through data of ChEMBL document CHEMBL3286234, “Synthesis, Characterization, and in Vitro Evaluation of a New TSPO-Selective Bifunctional Chelate Ligand” (ACS Med Chem Lett, 2014).

The nature of experiment [1]: Induction of double strand breaks in supercoiled pET plasmid DNA (unknown origin) at 10 uM pretreated for 2 hrs by agarose gel electrophoresis in absence of CuCl2. The method, boiled down: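 Compound at 10 μM, without CuCl2, incubated with pET plasmid DNA. Supercoiled, open circular and linear forms resolved on 1% agarose gel stained with ethidium bromide.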
Experiment [2] deals with A2780. Briefly: Cytotoxicity against cisplatin-sensitive human A2780 cells assessed as inhibition of cell viability after 72 hrs by MTT assay. The class given is functional, cell-based. The conditions noted are these: A2780, 72 h. The method in brief: (§1)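 Cells treated across 0.05 to 100 μM and incubated 72 h at 37 °C; IC50 in μM.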
A general note: Tetrazolium assays rely on reduction of a dye to a coloured formazan, in cell work by metabolically active cells.

A short description of experiment [3]: Induction of double strand breaks in supercoiled pET plasmid DNA (unknown origin) at 0.5 to 10 uM pretreated for 2 hrs by agarose gel electrophoresis in presence of CuCl2 and GSH. The method in brief:
(§2)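 Compound preincubated 2 h with CuCl2 (5 equiv) and GSH (50 equiv), then reacted with pET plasmid DNA for 1 h at 37 °C at 0.5, 1, 2 or 10 μM. Forms I, II and III resolved on 1% agarose gel stained with ethidium bromide. Controls were untreated DNA and CuCl2 plus GSH alone.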

Experiment [4] relates to C6. Briefly: Cell cycle arrest in rat C6 cells assessed as proportion of cells at S phase at 0.3 uM after 72 hrs by propidium iodide staining based flow cytometry (reference value: 11.15%). The class given is functional. A general note: In flow cytometry, cells or beads pass a laser one at a time.
The subject of experiment [5] is C6. Nature of the experiment: Cell cycle arrest in rat C6 cells assessed as proportion of cells at G2/M phase at 0.3 uM after 72 hrs by propidium iodide staining based flow cytometry (reference value: 28.02%). Format: functional.
The subject of experiment [6] is C6. Nature of the experiment: Cytotoxicity against rat C6 cells overexpressing TSPO assessed as inhibition of cell viability after 72 hrs by MTT assay. The class given is functional, cell-based. Particulars: C6, 72 h. The method, boiled down: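 Cells exposed to drug over 0.05 to 100 μM at 37 °C for 72 h; IC50 reported.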
Experiment [7] deals with C6. Nature of the experiment: Induction of mitochondrial and nuclear structure modification in rat C6 cells assessed as fragmented nuclei and mitochondria at 10 uM after 24 hrs by MitoTracker Red/DAPI staining based fluorescence microscopy. Format: functional, cell-based. The method, boiled down:
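C6 glioma cells exposed at 10 μM for 24 h, then stained with MitoTracker Red for mitochondria and DAPI for nuclei. Morphology assessed with a digital imaging system. Untreated cells served as control.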

Experiment [8] concerns A2780cisR. Briefly: Cytotoxicity against human A2780cisR cells assessed as inhibition of cell viability after 72 hrs by MTT assay. The class given is functional, cell-based. The method in brief: as §1
A short description of experiment [9]: Induction of single strand breaks in supercoiled pET plasmid DNA (unknown origin) at 0.5 to 10 uM pretreated for 2 hrs by agarose gel electrophoresis in presence of CuCl2 and GSH. The method, boiled down:
as §2

In experiment [10] the test system is A2780cisR. Briefly: Resistance factor, ratio of IC50 for human A2780cisR cells to IC50 for cisplatin-sensitive human A2780 cells. Format: functional.
In experiment [11] the test system is C6. Nature of the experiment: Cell cycle arrest in rat C6 cells at 10 uM after 24 hrs by propidium iodide staining based flow cytometry. Format: functional. The method in brief: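 C6 glioma cells exposed to 10 μM for 24 h, then cell cycle histograms recorded by flow cytometry. Untreated cells served as control.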
Experiment [12] has as its system C6. Nature of the experiment: Cell cycle arrest in rat C6 cells assessed as proportion of cells at sub-G1 phase at 0.3 uM after 72 hrs by propidium iodide staining based flow cytometry (reference value: 5.89%). Format: functional.
The test system of experiment [13] is C6. Briefly: Antiproliferative activity in rat C6 cells assessed as proportion of cells with depolarized mitochondrial membrane potential at 10 uM after 24 hrs by JC-1 staining based flow cytometry (reference value: 0.21%). Format: functional.
Experiment [14] has as its system C6. Briefly: Cell cycle arrest in rat C6 cells assessed as proportion of cells at G0/G1 phase at 0.3 uM after 72 hrs by propidium iodide staining based flow cytometry (reference value: 54.94%). The class given is functional.
The target in experiment [15] is Translocator protein (Rattus norvegicus, UniProt P16257). Nature of the experiment: Displacement of [3H]PK11195 from TSPO in rat C6 cell membrane after 90 mins by radioligand binding assay. Format: cell membranes. The method in brief:
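Affinity for TSPO was measured on membrane extracts of C6 glioma cells and reported as Ki (nM).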
In general terms: Loss of bound radioactivity is the signal in a displacement assay; it reports binding, not function.

A short description of experiment [16]: Induction of double strand breaks in supercoiled pET plasmid DNA (unknown origin) at 10 uM pretreated for 2 hrs by agarose gel electrophoresis in presence of CuCl2 and GSH. The method, boiled down:
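Ligand (0.5, 1, 2 or 10 μM) preincubated 2 h with CuCl2 (5 equiv) and GSH (50 equiv), then reacted with pET plasmid for 1 h at 37 °C. Products separated on 1% agarose gel stained with ethidium bromide and scored as supercoiled (I), open circular (II) and linear (III) forms.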

The source made the active and inactive calls. The rule behind the calls is not given here.

Sequence of Translocator protein (P16257 whole entry, looked up): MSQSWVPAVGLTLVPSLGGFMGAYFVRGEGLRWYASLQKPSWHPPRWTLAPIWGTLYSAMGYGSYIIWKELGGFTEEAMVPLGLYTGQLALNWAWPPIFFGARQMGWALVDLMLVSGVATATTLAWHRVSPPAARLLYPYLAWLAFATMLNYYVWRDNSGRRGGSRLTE

The term IC50 denotes the concentration that inhibits the measured activity by half. As usually defined, the Ki is a dissociation constant, usually derived from enzyme kinetics or from competition with a known ligand. High values mean lower affinity, low ones higher affinity. For the molecule `CCCN(CCC)C(=O)Cc1c(-c2ccc(Cl)cc2)nc2c(NC(=O)CN(Cc3ccccn3)Cc3ccccn3)cccn12`, the outcome in [1], in [9] and in experiment [11] was inactive. Moreover, the IC50 in experiment [2] was 9.02 µM; in experiment [6], 0.27 µM; in [8], 9.21 µM. The outcome in experiment [3] and in experiment [7] was Active. Moreover, the Activity is 13.18% in [4]; 28.69% in [5]; 9.06% in experiment [12]; 2.47% in [13]; 49.07% in experiment [14]. Further, the “Ratio IC50” value in experiment [10] was determined as 1.02. In [15], this molecule returned a Ki of 0.239 µM.

Take `CCCN(CCC)C(=O)Cc1c(-c2ccc(Cl)cc2)nc2c(N)cccn12`: the IC50 in [6] turned out to be 19.7 µM. The same molecule returned a Ki in experiment [15] of 0.0016 µM. Besides, in experiment [16], the result was inactive.
